Screening results: PubChem, several laboratories
A selection: hits, their analogues and other compounds. The true share with any hit is near 2.1%.
APJ agonist: agonists of human APJ apelin receptor; AID 2520; CHO-K1 APJ PathHunter beta-arrestin, luminescence; 0% DMSO wells, 100% apelin; 0.11% of 330,000 active; activation, % at 20 µM;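 active = activation more than six SD over the plate average, tested at 20 µM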;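 also: 0% = DMSO alone and 100% = apelin-13 at 10 nM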
Target sequence (P35414 whole entry, looked up): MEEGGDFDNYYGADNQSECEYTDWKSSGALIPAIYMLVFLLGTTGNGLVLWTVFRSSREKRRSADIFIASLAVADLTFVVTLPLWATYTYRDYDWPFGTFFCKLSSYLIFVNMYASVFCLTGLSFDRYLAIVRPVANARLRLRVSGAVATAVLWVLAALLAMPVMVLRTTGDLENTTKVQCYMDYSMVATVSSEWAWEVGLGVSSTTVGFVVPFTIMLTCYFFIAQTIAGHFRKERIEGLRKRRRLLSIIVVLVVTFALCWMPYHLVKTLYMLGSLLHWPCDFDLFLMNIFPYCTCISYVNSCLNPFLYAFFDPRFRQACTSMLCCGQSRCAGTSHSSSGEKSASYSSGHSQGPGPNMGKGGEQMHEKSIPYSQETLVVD
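Material: engineered CHO-K1 APJ arrestin reporter cells; amount: 1000 CHO-K1 reporter cells seeded per well; incubation: compound stimulation 90 min at 25 °C, detection 60 min; signal: luminescent beta-gal fragment complementation, chemiluminescent substrate; read-out basis: APJ agonist activity; controls: DMSO-only wells as negative, 10 nM Apelin-13 as positive control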
CCR6 antag: blocks CCL20-driven beta-arrestin recruitment at human CCR6; P51684; CHO-K1 CCR6 PathHunter beta-arrestin, luminescence, CCL20-stimulated; inhibition, % at 20 µM; 0.49% of 340,000 active; AID 493098;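 active = compounds whose inhibition of the agonist-driven luminescence signal at 20 µM reaches about 50%, limit read from the data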;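 also: cells stimulated with CCL20 at 14 nM final; plate controls were DMSO with CCL20 for no effect and DMSO without agonist for full effect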
EBI2 antag: antagonists of human EBI2 receptor | EBI2 beta-arrestin recruitment, luminescence, 7a,25-OHC stimulated | inhibition, % at 5 µM | 0.81% of 360,000 active; in the data active = inhibition above about 38%;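 also: enzyme fragment complementation signal reports receptor beta-arrestin coupling in cells; 0% = agonist plus DMSO wells and 100% = wells without agonist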
m5-HT2A agonist: mouse HTR2A agonism via beta-arrestin recruitment; CHO-K1 mHTR2A beta-arrestin complementation, luminescence; percent of 30 µM serotonin response; activation, % at 7.6 µM; 0.66% of 360,000 active; AID 624169;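 active = activation above a run cutoff, the mean activation of all tested compounds plus 3 SD, cut at about 14% in these data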;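 also: 0% = plate median of compound wells and 100% = 30 µM serotonin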
CXCR6 inh: CXCR6 (human) receptor inhibition. inhibition, % at 20 µM. 0.36% of 360,000 active. CHO-K1 PathHunter CXCR6 beta-arrestin, luminescence. O00574. AID 602244; in the data active = inhibition above about 34%, passing the limit was not always enough;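 also: antagonist mode with CXCL16 agonist at 10 nM final; 0% = 10 nM CXCL16 with DMSO and 100% = unstimulated wells without agonist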
APJ antagonist: blocks the human apelin receptor APJ; 0.32% of 330,000 active; inhibition, % at 20 µM; CHO-K1 APJ beta-arrestin complementation, luminescence;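 active = inhibition above about 40% at 20 µM, limit read from the data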;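 also: cells challenged with 10 nM apelin-13 agonist together with compound; plate controls were apelin-13 plus DMSO wells for no effect and DMSO wells lacking apelin-13 for full effect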
OPRM1 ag: OPRM1 agonism in mouse HTR2A counterscreen | U2OS OPRM1 beta-arrestin PathHunter, luminescence; DMSO 0%, DAMGO 9.3 µM 100% | AID 624380 | shares compounds with m5-HT2A agonist | activation, % at 9.3 µM | 5.3% of 2,300 active;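 active = mean activation above the mean of DMSO-only wells plus 3 SD, cut at about 0.5% in these data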
HTR2A ag conf: confirmation of mouse HTR2A serotonin receptor agonists. shares compounds with m5-HT2A agonist. CHO-K1 PathHunter beta-arrestin recruitment, luminescence; DMSO 0%, 30 µM serotonin 100%. activation, % at 7.6 µM. 19% of 2,300 active. AID 624381;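 active = mean activation across triplicates above the hit threshold derived in the original primary screen, cut at about 15% in these data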
Starred values were filed as active, the others as inactive; ! = not confirmed by another sample.

For Cc1cccc(N2CCN(C(=O)c3ccc4c(c3)NC(=O)C(CSCc3cccc(F)c3)N4)CC2)c1C (stereo not given) the results were APJ agonist 7 and APJ antagonist 18.
`Cc1cccc[n+]1CC(=O)/C=C1\N(C)c2ccccc2C1(C)C` gave APJ agonist -3, CCR6 antag -22, EBI2 antag -17, m5-HT2A agonist -5, CXCR6 inh -3 and APJ antagonist -4.
`CCn1c(SCC(=O)c2cccs2)nnc1-c1cccs1` gave APJ agonist -2, CCR6 antag 11, EBI2 antag 1, m5-HT2A agonist 5, CXCR6 inh -4 and APJ antagonist 13.
O=C(COc1ccccc1)NCc1n[nH]c(=S)n1-c1ccccc1 was read as APJ agonist -3, CCR6 antag -13, EBI2 antag -5, m5-HT2A agonist 16*, CXCR6 inh -4, APJ antagonist 9, OPRM1 ag 0 and HTR2A ag conf 1.
COCCN1C(=O)C(CC(=O)Nc2ccc(C(C)=O)cc2)SC1=Nc1ccccc1 (stereo not given) was read as APJ agonist 4, CCR6 antag 4, EBI2 antag -3, m5-HT2A agonist -3, CXCR6 inh -6 and APJ antagonist -27.
COc1cc(OC)cc(-c2c(C#Cc3ccsc3)c3cc(-c4cccc5[nH]cc(C=O)c45)ccc3n2C)c1 was read as APJ agonist 0, CCR6 antag 10, EBI2 antag -33, m5-HT2A agonist 21*, CXCR6 inh -13, APJ antagonist -13, OPRM1 ag -1 and HTR2A ag conf -2.
Screening Brc1cccc(-c2nnc3sc(CN4CCCCC4)cn23)c1 returned APJ agonist -4, CCR6 antag 2, EBI2 antag 6, m5-HT2A agonist -2, CXCR6 inh -6 and APJ antagonist 10.
Screening COc1ccc(NC(=O)CSc2n[nH]c(-c3ccccn3)n2)cc1 returned APJ agonist -4, CCR6 antag 14, EBI2 antag -1, m5-HT2A agonist -5, CXCR6 inh 1 and APJ antagonist 13.
For CCCNCC1C(Oc2ccc(Cl)cc2Cl)C(=O)N1c1cccc(C)c1C (stereo not given) the results were APJ agonist -5, CCR6 antag 26, EBI2 antag 6, m5-HT2A agonist 17*, CXCR6 inh 0, APJ antagonist 13, OPRM1 ag 0 and HTR2A ag conf 8.
O=C(Nc1nnc(C2CCCCC2)s1)C1CC(=O)N(c2ccccc2)C1 (stereo not given) was read as APJ agonist 1, CCR6 antag 0, EBI2 antag -5, m5-HT2A agonist 3, CXCR6 inh -14 and APJ antagonist 7.
For CCc1nnc(NS(=O)(=O)c2ccc(NC(=O)CCC(=O)O)cc2)s1 the results were APJ agonist 2, CCR6 antag 9, EBI2 antag -11, m5-HT2A agonist 15*, CXCR6 inh 8, APJ antagonist -18, OPRM1 ag -1 and HTR2A ag conf -4.
`Cc1ccc(SCc2[nH]nc3c2C(c2cccnc2)C(C#N)=C(N)O3)cc1` (stereo not given) gave APJ agonist -1, CCR6 antag 4, EBI2 antag 5, m5-HT2A agonist -4, CXCR6 inh -6 and APJ antagonist 13.
For O=S(=O)(c1ccc2nc(N3CCN(c4ccc(F)cc4)CC3)ccc2c1)N1CCCCC1 the results were APJ agonist -7, CCR6 antag 13, EBI2 antag 19, m5-HT2A agonist -1, CXCR6 inh 5 and APJ antagonist 13.
Screening CCOC(=O)C1=C(C)N(CCCCCC(=O)O)C(=O)NC1c1ccccc1OS(=O)(=O)c1ccc(C)cc1 (stereo not given) returned APJ agonist 5, CCR6 antag 4, EBI2 antag -3, m5-HT2A agonist 3, CXCR6 inh 5 and APJ antagonist 26.
Screening Cc1nc2ccccc2n1CC(=O)OCC(=O)NCc1ccccc1 returned APJ agonist -3, CCR6 antag 5, EBI2 antag -7, m5-HT2A agonist 15*, CXCR6 inh -3, APJ antagonist -15, OPRM1 ag 0 and HTR2A ag conf 3.
For Cc1cccc(C)c1NC(=O)NN=C1CCCCC1 the results were APJ agonist -3, CCR6 antag 9, EBI2 antag 3, m5-HT2A agonist 16*, CXCR6 inh -9, APJ antagonist 21, OPRM1 ag -1 and HTR2A ag conf -3.
CCOC(=O)CNC(=S)N(CCCN1CCCC1)Cc1cccs1 was read as APJ agonist -9, CCR6 antag 23, EBI2 antag 0, m5-HT2A agonist 29*, CXCR6 inh 2, APJ antagonist 14, OPRM1 ag -1 and HTR2A ag conf 10.
`CCOc1ccc(N2C(=O)CC(N(CCc3ccc(OC)cc3)C(=O)/C=C/C(=O)O)C2=O)cc1` (stereo not given) gave APJ agonist -2, CCR6 antag 8, EBI2 antag 4, m5-HT2A agonist 17*, CXCR6 inh -4, APJ antagonist 22, OPRM1 ag -1 and HTR2A ag conf -4.
O=S(=O)(C=C(c1ccccc1)c1ccccc1)c1ccccc1 was read as APJ agonist 6, CCR6 antag 12, EBI2 antag -2, m5-HT2A agonist -3, CXCR6 inh 10 and APJ antagonist 14.
Screening COc1ccc2nc(NC(=O)c3ccoc3C)sc2c1 returned APJ agonist -2, CCR6 antag 8, EBI2 antag -3, m5-HT2A agonist 23*, CXCR6 inh -1, APJ antagonist -5, OPRM1 ag -1 and HTR2A ag conf -5.
CCOc1ccccc1NC(=O)CSc1nnc(CNC(=O)c2ccccc2F)o1 was read as APJ agonist -3, CCR6 antag -5, EBI2 antag -1, m5-HT2A agonist 17*, CXCR6 inh 4, APJ antagonist 9, OPRM1 ag -1 and HTR2A ag conf -4.
For OCCN1CCN(c2ncnc3scc(-c4ccc(F)cc4)c23)CC1 the results were APJ agonist 1, CCR6 antag 14, EBI2 antag 2, m5-HT2A agonist 16*, CXCR6 inh 3, APJ antagonist 8, OPRM1 ag 0 and HTR2A ag conf 5.
Cc1[nH]c(=O)[nH]c(=O)c1S(=O)(=O)N1CCCC(C(=O)NCCc2ccc(Cl)cc2)C1 (stereo not given) was read as APJ agonist -1, CCR6 antag -2, EBI2 antag 2, m5-HT2A agonist -1, CXCR6 inh 0 and APJ antagonist 18.
`COCc1ccc(CN2CCC(n3nccc3NC(=O)C(OC)c3ccccc3)CC2)o1` (stereo not given) gave APJ agonist -3, CCR6 antag 5, EBI2 antag -11, m5-HT2A agonist 15*, CXCR6 inh 1, APJ antagonist 10, OPRM1 ag -1 and HTR2A ag conf -1.
O=C(CN1C(=O)NC2(CCCCC2)C1=O)Nc1cccc(S(=O)(=O)N2CCOCC2)c1 was read as APJ agonist -2, CCR6 antag 4, EBI2 antag -7, m5-HT2A agonist 5, CXCR6 inh -1 and APJ antagonist -1.
